Experimental data reported in ChEMBL document CHEMBL4715757, “Studies on the inhibition of sphingosine-1-phosphate lyase by stabilized reaction intermediates and stereodefined azido phosphates” (Eur J Med Chem, 2016).

How the values were obtained:
[1] = Inhibition of recombinant full-length wild type Symbiobacterium thermophilum S1PL using RBM13 as fluorogenic substrate incubated for 1 hr
Outline: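 StS1PL, expressed and purified in-house, used at 25 µg/mL final. Buffer: 1 mM potassium phosphate pH 7.2 with 100 mM NaCl, 1 mM EDTA, 1 mM DTT and 10 µM PLP. RBM13 at 125 µM final; 37 °C for 1 h. Stopped with MeOH, then glycine-NaOH pH 10.6 for 20 min at 37 °C. Umbelliferone read at ex/em 355/460 nm against a calibration curve. IC50 fitted from % activity vs log[I].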

[2] = molecular target: T1, Sphingosine-1-phosphate lyase 1 (Homo sapiens, UniProt O95470); experiment: Inhibition of recombinant human S1PL using RBM13 as fluorogenic substrate incubated for 1 hr
T1 sequence (O95470 whole entry): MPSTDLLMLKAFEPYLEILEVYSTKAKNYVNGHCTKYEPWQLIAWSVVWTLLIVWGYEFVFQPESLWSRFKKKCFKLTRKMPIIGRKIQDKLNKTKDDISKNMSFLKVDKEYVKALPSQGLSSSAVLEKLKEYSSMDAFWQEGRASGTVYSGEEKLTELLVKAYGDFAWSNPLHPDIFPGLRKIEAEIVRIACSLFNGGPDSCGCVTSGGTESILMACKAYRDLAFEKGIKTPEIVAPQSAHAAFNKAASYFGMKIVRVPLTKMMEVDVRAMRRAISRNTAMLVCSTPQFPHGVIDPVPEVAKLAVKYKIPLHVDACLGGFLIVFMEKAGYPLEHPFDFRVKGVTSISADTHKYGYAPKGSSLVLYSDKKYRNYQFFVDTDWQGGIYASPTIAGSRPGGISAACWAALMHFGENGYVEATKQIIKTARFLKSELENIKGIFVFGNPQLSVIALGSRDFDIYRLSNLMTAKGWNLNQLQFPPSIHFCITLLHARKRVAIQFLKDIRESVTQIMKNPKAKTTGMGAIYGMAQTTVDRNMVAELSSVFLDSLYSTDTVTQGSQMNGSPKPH
Outline: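 Recombinant hS1PL at 3 µg/mL final in 100 mM HEPES pH 7.4 with 0.1 mM EDTA, 0.05% Triton X-100, 0.01% Pluronic F127 and 100 µM PLP. RBM13 at 125 µM final; 37 °C for 1 h. MeOH stop, then glycine-NaOH pH 10.6 for 20 min at 37 °C. Umbelliferone fluorescence at 355/460 nm, calibration curve. IC50 from % activity vs log[I].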

[3] = molecular target: T1, Sphingosine-1-phosphate lyase 1; experiment: Competitive inhibition of human S1PL using varying levels of RBM13 as substrate by Lineweaver-Burk plot analysis
[4] = molecular target: T2, Sphingosine-1-phosphate lyase 1 (Mus musculus, UniProt Q8R0X7); experiment: Inhibition of mouse liver microsomal S1PL using S1P as substrate incubated for 20 mins by ESI-LC/MS analysis; format: microsomes, Microsome
T2 sequence (Q8R0X7 whole entry): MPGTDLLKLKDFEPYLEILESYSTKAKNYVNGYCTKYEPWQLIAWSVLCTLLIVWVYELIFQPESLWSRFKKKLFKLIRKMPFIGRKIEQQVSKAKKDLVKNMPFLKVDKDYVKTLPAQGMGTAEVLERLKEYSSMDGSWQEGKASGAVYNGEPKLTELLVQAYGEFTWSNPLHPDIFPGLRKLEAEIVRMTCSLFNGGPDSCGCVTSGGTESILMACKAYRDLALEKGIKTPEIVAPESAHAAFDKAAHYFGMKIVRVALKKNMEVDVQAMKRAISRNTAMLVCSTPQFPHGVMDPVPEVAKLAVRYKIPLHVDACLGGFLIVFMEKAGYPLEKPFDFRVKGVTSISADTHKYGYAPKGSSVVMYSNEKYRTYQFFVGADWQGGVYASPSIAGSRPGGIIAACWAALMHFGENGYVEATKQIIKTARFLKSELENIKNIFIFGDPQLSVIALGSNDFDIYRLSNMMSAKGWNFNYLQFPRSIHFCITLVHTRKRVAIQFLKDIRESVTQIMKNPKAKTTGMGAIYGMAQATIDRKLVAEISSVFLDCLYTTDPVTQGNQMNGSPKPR

[5] = tested on: Symbiobacterium thermophilum; experiment: Inhibition of recombinant full-length wild type Symbiobacterium thermophilum S1PL at 250 uM using RBM13 as fluorogenic substrate incubated for 1 hr relative to control
[6] = molecular target: T3, Sphingosine-1-phosphate lyase 1 (Homo sapiens) (UniProt O95470); experiment: Inhibition of recombinant human S1PL at 250 uM using RBM13 as fluorogenic substrate incubated for 1 hr relative to control
T3 sequence (whole entry): T1 sequence (O95470 whole entry)

SMILES | IC50 [1] [µM] | IC50 [2] [µM] | Ki [3] [µM] | IC50 [4] [µM] | inhibition [5] [%] | inhibition [6] [%]
CCCCCCCCCCCCCCC[C@H](O)[C@H](COP(=O)(O)O)N=[N+]=[N-] | 27.2 | 21.8 | 16.4 |  |  | 
CCCCCCCCCCCCCCC[C@@H](O)[C@H](COP(=O)(O)O)NCc1c(COP(=O)(O)O)cnc(C)c1O | 47 | 81.1 |  |  |  | 
CCCCCCCCCCCCCCC[C@H](O)[C@@H](COP(=O)(O)O)N=[N+]=[N-] | 25.7 | 10.8 | 6.3 |  |  | 
CCCCCCCCc1ccc(CCC(N)(CO)CO)cc1 [FINGOLIMOD] |  |  |  | 52.4 |  | 
CCCCCCCCCCCCC/C=C/[C@@H](O)[C@H](COP(=O)(O)O)NCc1c(COP(=O)(O)O)cnc(C)c1O | 53.4 | 89 |  |  |  | 
Cc1ncc(COP(=O)(O)O)c(CNCCOP(=O)(O)O)c1O |  |  |  |  | 20 | 20

Continued by falling IC50 [1], values first:

IC50 [1] [µM] | IC50 [2] [µM] | Ki [3] [µM] | IC50 [4] [µM] | inhibition [5] [%] | inhibition [6] [%] | SMILES
25 | 25.7 | 19 |  |  |  | CCCCCCCCCCCCCCC[C@@H](O)[C@H](COP(=O)(O)O)N=[N+]=[N-]
24.3 | 28.3 | 36.7 |  |  |  | CCCCCCCCCCCCCCC[C@@H](O)[C@@H](COP(=O)(O)O)N=[N+]=[N-]
16 | 28.8 | 20.4 |  |  |  | CCCCCCCCCCCCC/C=C/[C@H](O)[C@H](COP(=O)(O)O)N=[N+]=[N-]
13.8 | 5.2 | 5.6 |  |  |  | CCCCCCCCCCCCC/C=C/[C@H](O)[C@@H](COP(=O)(O)O)N=[N+]=[N-]
12.9 | 10.1 | 9.1 |  |  |  | CCCCCCCCCCCCC/C=C/[C@@H](O)[C@H](COP(=O)(O)O)N=[N+]=[N-]
11.7 | 22.9 | 17.5 |  |  |  | CCCCCCCCCCCCC/C=C/[C@@H](O)[C@@H](COP(=O)(O)O)N=[N+]=[N-]
